≈ marks a conversion by molar mass, not a printed value.
Legend:
[1] = Aqueous solubility in phosphate buffer at pH 4.0; type: physicochemical
Outline: (§1)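 Excess solid equilibrated in 100 mM phosphate buffer (pH 4.0 or 7.0) at 25 °C for 24 h. Filtered through 0.2 µm, diluted in mobile phase and quantified by HPLC with fluorescence detection against calibration curves. Single determination.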

[2] = Aqueous solubility in phosphate buffer at pH 7.0; type: physicochemical; outline: as §1
HepG2 [3] = experiment: Cytotoxicity against human HepG2 cells assessed as inhibition of [3H]thymidine after 48 hrs; type: functional, cell-based
Outline: (§2)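 Exponentially growing cells, 5 × 10³/well in RPMI with 10% bovine serum and penicillin/streptomycin, 37 °C, 5% CO₂, exposed to a range of drug concentrations (DMSO final ≤0.5%; vehicle controls). After 48 h, 12 h [³H]thymidine pulse (1 µCi/well); trypsinized cells counted for radioactivity. Triplicate wells, 1–3 experiments; IC50 interpolated from log dose–response curves.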

COLO 205 [4] = experiment: Cytotoxicity against human Colo 205 cells assessed as inhibition of [3H]thymidine after 48 hrs; type: functional, cell-based; outline: as §2
HT-29 [5] = experiment: Cytotoxicity against human HT29 cells assessed as inhibition of [3H]thymidine after 48 hrs; type: functional, cell-based; outline: as §2
[6] = Cytotoxicity against human H298 cells assessed as inhibition of [3H]thymidine after 48 hrs; type: functional, cell-based; outline: as §2
Escherichia coli [7] = experiment: Activity of Escherichia coli beta-glucuronidase
Outline: (§3)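 Prodrug at various concentrations incubated with 0.125 µg/mL E. coli β-glucuronidase, pH 7.0, 37 °C, 20 min; stopped with ice-cold MeOH to precipitate protein. Substrate and released 10-hydroxycamptothecin quantified by reversed-phase HPLC with fluorescence detection (ex 397, em 482 nm) against standard calibration curves; Km, Vmax and Vmax/Km derived.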

Escherichia coli [8] = experiment: Ratio of […] of Escherichia coli beta-glucuronidase; outline: as §3
[9] = Stability in human plasma assessed as degradation after 10 mins; type: ADME, cell-free; settings: read-out: Activity
Outline: (§4)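 Incubated in 95% human plasma at 37 °C up to 6 h. Aliquots neutralized with 12 mM phosphoric acid, extracted three times with ethyl acetate, dried, redissolved in mobile phase, filtered and analysed by reversed-phase HPLC with fluorescence detection.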

Plasma = experiment: Stability in 95% human plasma; type: ADME, cell-free; outline: as §4
[10] = Prodrug hydrolysis by Escherichia coli beta-glucuronidase assessed as release of 10-hydroxycamptothecin at pH 7.0; type: ADME; design: scale not given: the % may be the effect or the level left; settings: buffer
Outline: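 Substrate incubated with E. coli β-glucuronidase (0.1 µg/mL) in pH 7.0 phosphate buffer at 37 °C. Aliquots taken over time; substrate and released 10-hydroxycamptothecin quantified by fluorescence-detected reversed-phase HPLC. Triplicate determinations.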

COLO 205 [11] = experiment: Cytotoxicity against human Colo 205 cells assessed as inhibition of [3H]thymidine in presence of beta-glucuronidase after 48 hrs; type: functional, cell-based
Outline: (§5)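 As the plain [³H]thymidine assay (5 × 10³ cells/well, RPMI/10% serum, 48 h exposure, then 12 h 1 µCi/well pulse, scintillation counting), but β-glucuronidase (5 µg/mL; 1 µg/well) added together with drug. Triplicate wells, 1–3 experiments; IC50 interpolated from log dose–response curves.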

HepG2 [12] = experiment: Cytotoxicity against human HepG2 cells assessed as inhibition of [3H]thymidine in presence of beta-glucuronidase after 48 hrs; type: functional, cell-based; outline: as §5
HT-29 [13] = experiment: Cytotoxicity against human HT29 cells assessed as inhibition of [3H]thymidine in presence of beta-glucuronidase after 48 hrs; type: functional, cell-based; outline: as §5
[14] = Cytotoxicity against human H298 cells assessed as inhibition of [3H]thymidine in presence of beta-glucuronidase after 48 hrs; type: functional, cell-based; outline: as §5

SMILES	solubility [1]	solubility ([2]; buffer)	IC50 (HepG2 [3])	IC50 (COLO 205 [4])	IC50 (HT-29 [5])	IC50 [6]	Km (Escherichia coli [7])	Vmax (Escherichia coli [7])	Ratio (Escherichia coli [8])	metabolised at 10 min [9]	solubility ([2]; phosphate buffer, read-out: Solubility)	Stability (Plasma)	Activity [10]	IC50 (COLO 205 [11])	IC50 (HepG2 [12])	IC50 (HT-29 [13])	IC50 [14]
CC[C@@]1(O)C(=O)OCc2c1cc1n(c2=O)Cc2cc3cc(O)ccc3nc2-1 [HYDROXYCAMPTOTHECIN]	13.7 µM (≈ 4.99 µg/mL)	137 µM (≈ 49.9 µg/mL)	5.4 nM	9.1 nM	8.8 nM	6.9 nM											
CC[C@@]1(O)C(=O)OCc2c1cc1n(c2=O)Cc2cc3c(NC(=O)OCc4ccc(O[C@@H]5O[C@H](C(=O)O)[C@@H](O)[C@H](O)[C@H]5O)cc4)cccc3nc2-1							30 µM	0.86 µM/min	0.03 min⁻¹								
CC[C@@]1(O)C(=O)OCc2c1cc1n(c2=O)Cc2cc3cc(OC(=O)OCc4ccc(O[C@@H]5O[C@H](C(=O)OC)[C@@H](O)[C@H](O)[C@H]5O)cc4)ccc3nc2-1										70%							
CC[C@@]1(O)C(=O)OCc2c1cc1n(c2=O)Cc2cc3cc(OCc4ccc(O[C@@H]5O[C@H](C(=O)O)[C@@H](O)[C@H](O)[C@H]5O)c([N+](=O)[O-])c4)ccc3nc2-1	1100 µM (≈ 761 µg/mL)		56.5 nM	94.2 nM	97.8 nM	91.1 nM	0.18 µM	2.7 µM/min	15 min⁻¹		2600 µM (≈ 1800 µg/mL)	Stable	> 50%	10.2 nM	6.6 nM	10 nM	11.1 nM

Reference: ChEMBL document CHEMBL1144665, “Benzyl ether-linked glucuronide derivative of 10-hydroxycamptothecin designed for selective camptothecin-based anticancer therapy” (J Med Chem, 2008)
